Reference: PubChem BioAssay AID1230 (PCMD, 2008)
Screen size: about 210,000 compounds; about 220 (0.1%) were called active.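 How the source made its calls: active means signal enhancement of 30% or more; inactive means the rest.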 This excerpt belongs to a sample that is enriched for actives.

biological target: E3 ubiquitin-protein ligase Mdm2 (Homo sapiens) (UniProt Q00987); assay: increase of MDM2 autoubiquitination reporter luminescence – cell-based, 1536-well, MDM2 E3 ligase inhibitor project, primary screen (AID 1230); details: cell-based MDM2 ubiquitination luciferase reporter, 2 h; at 5 µM; active compounds read high; 0 = plate control, 100 = twice control, blank-subtracted;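 further: higher signal means inhibition of MDM2 E3 ligase activity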
Summary of the method: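 Test system: mammalian cells stably expressing self-ubiquitinating, self-degrading MDM2 E3–luciferase fusion; Amount: 2000 cells in each well; Medium: DMEM; Schedule: 4 h settle plus 2 h compound, 37 °C; Technique: SteadyLite luciferase luminescence after 15 min room-temperature reagent incubation; Benchmarks: plate control and blank wells.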

E3 ubiquitin-protein ligase Mdm2 (Homo sapiens), sequence (Q00987 whole entry, looked up, the tested form may be a part): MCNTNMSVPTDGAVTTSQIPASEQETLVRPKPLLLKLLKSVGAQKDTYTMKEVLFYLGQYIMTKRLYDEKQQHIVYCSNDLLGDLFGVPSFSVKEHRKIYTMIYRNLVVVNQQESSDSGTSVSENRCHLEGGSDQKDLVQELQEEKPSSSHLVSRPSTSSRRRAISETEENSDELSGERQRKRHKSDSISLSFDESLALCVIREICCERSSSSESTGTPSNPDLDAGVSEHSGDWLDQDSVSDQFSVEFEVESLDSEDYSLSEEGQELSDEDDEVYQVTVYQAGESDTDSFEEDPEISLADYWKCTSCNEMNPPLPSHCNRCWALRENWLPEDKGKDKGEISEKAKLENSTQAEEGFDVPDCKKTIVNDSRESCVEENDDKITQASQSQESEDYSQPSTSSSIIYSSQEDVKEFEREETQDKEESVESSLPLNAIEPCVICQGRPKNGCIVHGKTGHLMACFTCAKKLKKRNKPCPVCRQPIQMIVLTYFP

Structure (SMILES) | signal enhancement
Cn1nc(C(C)(C)C)c(NC(=O)c2sccc2Cl)c1C(C)(C)C | -2.73% (inactive)
COc1ccc(NC(=O)C2=C(C)NC(=O)NC2c2ccccc2[N+](=O)[O-])cc1 (configuration not stated) | -9.62% (inactive)
CC(=O)N1N=C(c2ccncc2)OC1(Cc1ccccc1)Cc1ccccc1 | -11.4% (inactive)
Cc1ccc(NC(=O)OCc2cncs2)cc1 | -21.3% (inactive)
Cc1cc(C)nc(SCc2cn3c(C)cc(C)nc3n2)n1 | -13.6% (inactive)
CSc1nnc(SCc2nc3sc(C(=O)O)c(C)c3c(=O)[nH]2)s1 | -16.2% (inactive)
CCOc1ccc(C2NC(=S)NC3=C2CCc2ccccc23)cc1 (configuration not stated) | -16.9% (inactive)
O=C(Oc1ccccc1C(=S)N1CCCCC1)c1cc([N+](=O)[O-])cc([N+](=O)[O-])c1 | -1.87% (inactive)
O=C(CCc1ccccc1)NNc1ccc(F)cc1 | -12.4% (inactive)
N#CCC(=O)N/N=C/c1cn(Cc2ccc3ccccc3c2)c2ccccc12 | -6.67% (inactive)
CC(=O)c1ccc(S(=O)(=O)N2CCN(C(=O)/C=C/c3ccc4ccccc4n3)CC2)cc1 | -8.84% (inactive)
CNC(=S)NNC(=O)c1oc2nc(-c3ccccc3)cc(-c3ccco3)c2c1N | -16.3% (inactive)
CCCN(CCC)c1ccc(C(O)c2nnc(-c3ccccc3)o2)cc1 (configuration not stated) | -18.3% (inactive)
O=C(Nc1ccc(N2CCOCC2)nc1)c1c(F)cccc1F | -15% (inactive)
Cc1cc([N+](=O)[O-])nn1Cc1ccc(F)cc1 | -10.9% (inactive)
CCOC(=O)c1c(NC(=S)NC)sc2c1CCCC2 | -8.08% (inactive)
Cn1nccc1NC(=O)Nc1ccc(OC(F)(F)F)cc1 | -5.96% (inactive)
O=C(CCCOc1ccccc1)Nc1cccc(C(=O)O)c1 | -14.6% (inactive)
CCC1(C)Cc2c(sc3nc(SC)[nH]c(=O)c23)CO1 (configuration not stated) | -9.94% (inactive)
O=C(CCN1C(=O)c2ccccc2C1=O)NNC(=O)c1ccc(Cl)cc1Cl | -8.02% (inactive)
N#CC1=C(N)Oc2c(ccc3cccnc23)C1c1ccncc1 (configuration not stated) | -12.4% (inactive)
COC(=O)/C=C(\Oc1ccccc1)C1(O)CCCCC1 | -12% (inactive)
CC(C)(C)CN1C(=O)C(=O)NC[C@H]1Cc1cccc2ccccc12 | -5.59% (inactive)
O=C(Nc1ccc(F)cc1)c1cc2c(s1)CCCC2 | -16.8% (inactive)
Cc1c(C(=O)N(Cc2ccccc2)Cc2cccnc2)cnn1-c1ccc(F)cc1 | -11.7% (inactive)

Structure (SMILES) | signal enhancement
CCOC(=O)C(=CNNc1ccsc1C(=O)OC)C(=O)OCC | -27.3% (inactive)
COc1ccccc1NC(=O)c1cc(Cl)nc2ccccc12 | -12.4% (inactive)
CN(C)c1cc(-c2ccc(F)cc2)oc(=O)c1Cl | -15.5% (inactive)
COCc1cc(=O)oc2cc(NS(=O)(=O)c3ccc(C)cc3)ccc12 | -14.3% (inactive)
CCCN(c1ccc(C)cc1)c1nc(=O)c2cccnc2s1 | -10% (inactive)
CC(C)COC(=O)n1c(=O)oc2ccc(S(=O)(=O)N3CCCCC3)cc21 | -7.89% (inactive)
CCn1c(SCC(=O)N/N=C/c2ccncc2)nc2ccccc21 | -15.7% (inactive)
Cc1cccc(N2CCN(Cc3nc(C4CC4)no3)CC2)n1 | 2.81% (inactive)
CN(Cc1nc(-c2cnccn2)no1)Cc1n[nH]c2c1CCCCC2 | -8.5% (inactive)
CNC(=O)C(NC(=O)c1ccccc1)=C(C)C | -12.3% (inactive)
Cc1nc(SCc2ccc(F)cc2)c([N+](=O)[O-])[nH]1 | 30.6% (active)
NS(=O)(=O)c1ccc(NC(=O)COC(=O)c2cc3ccccc3oc2=O)cc1 | -3.08% (inactive)
CCCc1nc2oc3c(=O)[nH]cnc3c2c2c1COC(C)(C)C2 | 1.7% (inactive)
CC(=O)N(OCc1ccc(OC(C)C)c(Cl)c1)C(C)=O | -12.5% (inactive)
OCC1(Cc2ccccc2C(F)(F)F)CCN(Cc2ccncc2)CC1 | -8.35% (inactive)
c1csc(-c2nnc(COc3ncnc4sccc34)o2)c1 | -10.9% (inactive)
Cc1noc(C)c1-c1nc(CSc2ccc(Cl)cc2)no1 | -16.2% (inactive)
Fc1ccc(Nc2nnns2)cc1 | -6.61% (inactive)
CCOC(=O)CN(C(=O)COc1nc(C)cc(C)c1C#N)c1ccc(Cl)cc1 | -12.8% (inactive)
C/C(=N\NC(N)=S)c1cccnc1 | 54.3% (active)
Brc1ccc2c(c1)[C@H]1OCC[C@H]1[C@@H](c1cccs1)N2 | -17.3% (inactive)
Nc1nc(Sc2ncccc2[N+](=O)[O-])n[nH]1 | 1.65% (inactive)
Cc1noc(C)c1COC(=O)COc1ccc(-c2ccccc2)cc1 | -6.72% (inactive)
Cc1onc(-c2c(Cl)cccc2Cl)c1C(=O)NNC(=O)c1c(-c2c(Cl)cccc2Cl)noc1C | -1.5% (inactive)
COc1cc(NC(=O)c2ccc(CNc3c(N4CCCC4)c(=O)c3=O)cc2)cc(OC)c1OC | -5.93% (inactive)

Structure (SMILES) | signal enhancement
Cc1cc(Nc2ccc(N3CCOCC3)cc2)c2cccc(C)c2n1 | 5.92% (inactive)
COc1ccccc1CNC(=O)Cn1c(=O)oc2cc(Cl)ccc21 | -8.67% (inactive)
CCC(C)(C)NC(=O)C(c1ccc(O)cc1)N(C(=O)Cn1nnc2ccccc21)c1ccc(NC(C)=O)cc1 (configuration not stated) | -11.7% (inactive)
S=c1[nH]nc(-c2cccs2)n1/N=C/c1cn(-c2ccccc2)nc1-c1ccc(Cl)cc1 | -7.25% (inactive)
Cn1cnc([N+](=O)[O-])c1Sc1n[nH]c(N)n1 | -5.56% (inactive)
COc1ccc(COCC(O)CN2CCC(C(N)=O)CC2)cc1 (configuration not stated) | -1.62% (inactive)
O=C(O)C#Cc1cccc2ccccc12 | -21.3% (inactive)
COc1cccc(C2Nc3cccc4cccc(c34)N2)c1 | -2.34% (inactive)
O=C(CCCCCN1C(=O)c2cccc3cccc(c23)C1=O)NCc1ccco1 | -8.79% (inactive)
Cc1nc(SCC(=O)c2ccccc2)c([N+](=O)[O-])[nH]1 | -9.82% (inactive)
Cc1cc(C)cc(OCC(=O)NNC(=O)CCN2C(=O)c3ccccc3C2=O)c1 | 31.1% (active)
O=C(Nc1nnc(-c2ccc(Cl)cc2)o1)c1ccccc1Br | 108% (active)
COc1ccc(/C=C/C(=O)Nc2ccc(C34CC5CC(CC(O)(C5)C3)C4)cc2)cc1OC | 45.6% (active)
CC1=NOC(=O)/C1=C\c1ccccc1 | -4.01% (inactive)
N#Cc1ccc(Oc2ccc(C(F)(F)F)cc2NC(=O)c2ccc(F)cc2)cc1 | -13.7% (inactive)
O=C(N/N=C/c1ccccn1)c1cccnc1 | -13% (inactive)
Clc1ccc(C[n+]2cc(-c3ccccc3)n3c2CCC3)cc1 | -18.4% (inactive)
COc1ccc(CS(=O)/C(Cl)=C(/Cl)C(=O)Nc2ccc(OC)nc2)cc1 (configuration not stated) | 53.8% (active)
COc1cccc(C(=O)Oc2cc(C)[nH]c(=O)c2[N+](=O)[O-])c1 | -90.1% (inactive)
CC(C)CCNC(=O)C1CCC(CNc2c(N3CCC(C)CC3)c(=O)c2=O)CC1 (configuration not stated) | -5.11% (inactive)
O=c1[nH]c2cccnc2n1-c1ccc([N+](=O)[O-])cc1 | -12% (inactive)
C/C=C\C=C\C(=O)N1CC2(CC(c3cccc(NC(=O)/C(C)=C\C)c3)=NO2)C[C@H]1C(N)=O (some centres not stated) | -14.1% (inactive)
COc1ccc(COCCN2CCN(S(=O)(=O)c3ccccc3)CCC2=O)cc1 | 16.8% (inactive)
Cc1cc(C)nc(S/C=C/C(=O)c2ccccc2)n1 | 45.8% (active)
Cc1onc(NC(=O)c2ccc([N+](=O)[O-])o2)c1Br | -5.7% (inactive)

Structure (SMILES) | signal enhancement
COc1ccc2c(CC(=O)OCC(=O)NC(N)=O)coc2c1 | 0.56% (inactive)
COCCn1c(=NC(=O)c2ccccc2[N+](=O)[O-])sc2cc(S(C)(=O)=O)ccc21 | -5.21% (inactive)
COc1ccc(NC(=O)CSc2ncnc3[nH]ncc23)cc1 | -3.15% (inactive)
CC(C)(C)c1cc(NC(=O)NN2CCOCC2)nn1-c1c(Cl)cc(Cl)cc1Cl | -17.5% (inactive)
O=C(CCS(=O)(=O)c1ccccc1Cl)Nc1ccc(S(=O)(=O)Nc2ncccn2)cc1 | -14.3% (inactive)
COc1ccc(/C=N/NS(=O)(=O)c2ccc(NC(C)=O)cc2)cc1 | -14.4% (inactive)
COc1ccc(OC)c(NC(=O)N[C@H](Cc2ccccc2)C(=O)NN)c1 | -4.05% (inactive)
OC(c1nnc(-c2ccccc2)o1)c1cccs1 (configuration not stated) | 31.9% (active)
Cc1nc(-c2ccccc2)sc1-c1nnc(C2CC2)o1 | -9.04% (inactive)
O=S(=O)([N-]c1nc2ccccc2nc1-[n+]1ccc(Cc2ccccc2)cc1)c1ccc(Br)s1 | -17.8% (inactive)
CCOC(=O)C1CCN(C(=O)Nc2ccc(C)c(Cl)c2)CC1 | -11.1% (inactive)
Cc1ccc2c(C)c(C(=O)N3CCC(N4CCC(C(=O)NC5CC5)CC4)CC3)oc2c1 | -9.89% (inactive)
Nc1ccccc1SC(C[N+](=O)[O-])c1ccccc1 (configuration not stated) | -3.83% (inactive)
NC1=NC[C@@H](Cc2ccc(O)cc2)N1CC1CCCCC1 | 7.84% (inactive)
O=C(NN1C(=O)C2C(C1=O)C1C=CC2C12CC2)c1ccccc1Cl (configuration not stated) | -6.98% (inactive)
O=C1C2C3C=CC(C3)C2C(=O)N1c1ccc(S(=O)(=O)Nc2nccs2)cc1 (configuration not stated) | -8.32% (inactive)
COc1ccc(C(=O)Nc2ccc(NC(=O)C(C)C)nc2)cc1 | -20.6% (inactive)
Oc1c(Br)cc(/C=N/NC(=S)NCC2CCCO2)cc1Br (configuration not stated) | -4.26% (inactive)
COc1ccc(NC(=S)Nc2ccccc2Cl)cn1 | -15.3% (inactive)
Nc1nc(NCC2CCCO2)nc(Nc2ccccc2F)c1[N+](=O)[O-] (configuration not stated) | 1.79% (inactive)
Cc1cc(C)cc(NS(=O)(=O)c2ccc(F)cc2)c1 | -8.71% (inactive)
COc1ccc(CCNC(=O)C2CC3Cn4c(nc5cc(C)c(C)cc54)C3N2C)cc1 (configuration not stated) | 13% (inactive)
